Our source for the Ki, pKi and IC50 values is ChEMBL document CHEMBL1151760, “Novel high-affinity and selective biaromatic 4-substituted gamma-hydroxybutyric acid (GHB) analogues as GHB ligands: design, synthesis, and binding studies” (J Med Chem, 2008).

Some results are limits rather than exact numbers.

For test [1], the target named is GHB high-affinity binding site (Rattus norvegicus). The experiment in a line: Displacement of [3H]NCS-382 from GHB high-affinity binding site in rat brain homogenate. (In a radioligand displacement assay an active substance lowers the binding of a labelled ligand.)
Test [2] is described as follows: Displacement of [3H]GABA from GABAB receptor in rat brain synaptic membranes. The format is cell membranes, Membrane. A digest of the protocol:
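Adult male Sprague-Dawley rat cortex and central hemisphere synaptic membranes, thawed and washed four times by homogenization in 50 mM Tris-HCl pH 7.4 and 48000g spins at 4 °C. 200 µg protein was incubated with 5 nM [3H]GABA, 40 µM isoguvacine to saturate GABAA sites, and 0.1 mM displacer in Tris-HCl with 2.5 mM CaCl2, pH 7.4, for 45 min at 25 °C. Nonspecific binding was set with 0.1 mM baclofen. Bound counts were read by filtration and scintillation.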

Test [3] can be described thus: Displacement of [3H]muscimol from GABAA receptor in rat brain synaptic membranes. The format is cell membranes, Membrane. A digest of the protocol: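 Washed synaptic membranes from adult male Sprague-Dawley rat cortex and central hemispheres in 50 mM Tris-HCl pH 7.4. 100 µg protein was incubated with 5 nM [3H]muscimol and 0.1 mM displacer at 0 °C for 60 min. Nonspecific binding was set with 1 mM GABA. Bound counts were read by filtration and scintillation. Triplicates, at least two independent experiments.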

As a reminder, the Ki is a dissociation constant, usually derived from enzyme kinetics or from competition with a known ligand. Higher therefore signals weaker binding. What is called pKi is the negative decadic logarithm of the Ki, by convention in mol/L. In general, IC50 refers to the point on the concentration scale where inhibition reaches its midpoint. In the case of `O=C([O-])CCC(O)c1ccc(/C=C/c2ccccc2)cc1.[Li+]` (stereo unspecified), in test [1], the Ki stood at 160 nM and the pKi worked out at 6.79. The molecule further displayed an IC50 in test [2] greater than 100 µM. In test [3], this molecule gave an IC50 greater than 100 µM.

In test [1], `O=C([O-])CCC(O)c1ccc(/C=C/c2ccncc2)cc1.[Li+]` (stereo unspecified) registered a Ki of 340 nM and a pKi of 6.49.

In test [1], `O=C(O)CCCc1ccc(CCc2ccccc2)cc1` gave a Ki of 1200 nM and a pKi of 6.01.

In test [1], `O=C([O-])CCC(O)c1ccc(OCc2ccccc2F)cc1.[Li+]` (racemic) yielded a Ki of 41 nM and a pKi of 7.39.

In test [1], `O=C([O-])CCC(O)c1ccc(OCc2ccccc2)cc1.[Li+]` (racemic) yielded a Ki of 110 nM and a pKi of 6.96. The IC50 in test [2] was greater than 100 µM. Besides, in test [3], the IC50 was greater than 100 µM.

`Cc1ncsc1/C=C/c1ccc(C(O)CCC(=O)[O-])cc1.[Li+]` (stereo unspecified): in test [1], the Ki was 250 nM and the pKi came to 6.62.

With `O=C([O-])CCC(O)c1ccc(/C=C/c2cccc(Cl)c2)cc1.[Li+]` (stereo unspecified), in test [1], the Ki was 79 nM and the pKi is listed as 7.11.

In test [1], `O=C([O-])CC[C@H](O)c1ccc(OCc2ccccc2I)cc1.[Li+]` yielded a Ki of 220 nM and a pKi of 6.66.

In test [1], `O=C([O-])CCC(O)c1ccc(Br)cc1.[Li+]` (racemic) yielded a Ki of 1100 nM and a pKi of 5.96.

In test [1], `O=C([O-])CCC(O)c1ccc(CCc2ccccc2)cc1.[Li+]` (racemic) had a Ki of 75 nM and a pKi of 7.13. The same molecule had an IC50 in test [2] greater than 100 µM. Besides, the IC50 in test [3] is greater than 100 µM.

In test [1], `O=C([O-])CCC(O)c1ccc(OCc2ccccc2Br)cc1.[Li+]` (racemic) displayed a Ki of 53 nM and a pKi of 7.28.

In test [1], `O=C([O-])CCC(O)c1ccc(OCc2cccc(F)c2)cc1.[Li+]` (racemic) showed a Ki of 63 nM and a pKi of 7.22.

In test [1], `O=C([O-])CCC(O)c1ccc(/C=C/c2ccccn2)cc1.[Li+]` (stereo unspecified) had a Ki of 230 nM and a pKi of 6.67.

In test [1], `O=C([O-])CCC(O)c1ccc(OCc2cccc(I)c2)cc1.[Li+]` (racemic) gave a Ki of 75 nM and a pKi of 7.12.

In the case of `O=C([O-])CCC(O)c1ccc(-c2ccccc2)cc1.[Li+]` (racemic), in test [1], the Ki is 440 nM and the pKi turned out to be 6.36.

In test [1], `O=C([O-])CCC(O)c1ccc(OCc2ccc(F)cc2)cc1.[Li+]` (racemic) returned a Ki of 93 nM and a pKi of 7.03.

On to `O=C([O-])CCC(O)c1ccc(OCc2ccc(Br)cc2)cc1.[Li+]` (racemic), for which, in test [1], the Ki turned out to be 34 nM and the pKi was 7.48.

In test [1], `O=C([O-])CCC(O)c1ccc(OCc2cccs2)cc1.[Li+]` (racemic) registered a Ki of 96 nM and a pKi of 7.03.

Regarding `COc1ccc(/C=C/c2ccc(C(O)CCC(=O)[O-])cc2)cc1.[Li+]` (stereo unspecified), in test [1], the Ki was 180 nM and the pKi is reported as 6.75.

Turning to `O=C(O)CCC(=O)c1ccc(Br)cc1`, in test [1], the affinity, expressed as Ki, was 17000 nM and the pKi is listed as 4.61.

In test [1], `O=C([O-])CCC(O)c1ccc(OCc2ccco2)cc1.[Li+]` (racemic) came in with a Ki of 200 nM and a pKi of 6.72.

Regarding `O=C([O-])CC[C@@H](O)c1ccc(OCc2ccccc2I)cc1.[Li+]` (racemic), in test [1], the Ki was 22 nM and the pKi worked out at 7.68.

With `O=C([O-])CCC(O)c1ccc(/C=C/c2ccccc2Cl)cc1.[Li+]` (stereo unspecified), in test [1], the affinity, expressed as Ki, was 54 nM and the pKi came out at 7.28.

In test [1], `O=C(O)CCC(=O)c1ccc(CCc2ccccc2)cc1` had a Ki of 8800 nM and a pKi of 5.07.

In test [1], `O=C([O-])CCC(O)c1ccc(Cc2ccccc2)cc1.[Li+]` (racemic) came in with an inhibitory constant (Ki) of 120 nM and a pKi of 6.94.

On to `O=C([O-])CCC(O)c1ccc(OCc2ccccc2I)cc1.[Li+]` (racemic), for which, in test [1], the affinity, expressed as Ki, was 60 nM and the pKi was 7.22. For the same molecule, the IC50 in test [2] is greater than 100 µM. Besides, in test [3], the IC50 was greater than 100 µM.

Take `O=C(O)CCC(=O)c1ccc(Cc2ccccc2)cc1`: in test [1], the Ki was 15000 nM and the pKi is given as 4.83.

In test [1], `O=C(O)CCC(O)c1ccc(OCc2cccc(Br)c2)cc1` (racemic) gave a Ki of 51 nM and a pKi of 7.32.

In test [1], `O=C([O-])CCC(O)c1ccc(OCc2ccc(I)cc2)cc1.[Li+]` (racemic) returned a Ki of 62 nM and a pKi of 7.21.
